Measurements reported in ChEMBL document CHEMBL1128328, “Identification of efficient pentapeptide substrates for the tyrosine kinase pp60c-src” (J Med Chem, 1995).

Legend:
[1] = molecular target: Proto-oncogene tyrosine-protein kinase Src (Homo sapiens) (UniProt P12931); assay: Incorporation of 32P into phosphopeptide product (1 mM) in pp60c-src phosphorylation assay
Summary of the method: (§1)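 Human pp60c-src (baculovirus/SF9 recombinant, partially purified), 10 units in 40 µL; 138 mM MOPS pH 7.1, 0.64 mM MgCl2 (calculated free Mg2+ 0.44 mM), BSA 0.37 mg/mL, 200 µM [γ-32P]ATP, 20 µM ADP; peptide at 1 or 3 mM final; 30 min, 30 °C; acid molybdate quench; PEI-cellulose column, 1 M LiCl elution, Cerenkov counting; triplicate, no-peptide blank subtracted.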

[2] = molecular target: Proto-oncogene tyrosine-protein kinase Src (Homo sapiens) (UniProt P12931); assay: Incorporation of 32P into phosphopeptide product (3 mM) in pp60c-src phosphorylation assay; summary of the method: as §1
[3] = test system: CC[C@H](C)[C@H](NC(=O)[C@H](C)NC(=O)[C@H](CC(=O)O)NC(=O)[C@H](CCC(=O)O)NC(C)=O)C(=O)N[C@@H](Cc1ccc(O)cc1)C(N)=O; assay: (§2) Michaelis-Menten (Km) constant for peptide phosphorylation by pp60src
Summary of the method: (§3)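 Same pp60c-src reaction (pH 7.1 MOPS, 200 µM [γ-32P]ATP, 20 µM ADP, 30 min, 30 °C, PEI-cellulose/Cerenkov readout). Two peptide levels, near and ~10× estimated Km (200 µM/2 mM, 25/300 µM, or 50 µM/1 mM depending on peptide). Initial velocities in 4–6 repeats per level, minus zero-time blank. Apparent values from Cornish-Bowden direct linear plot.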

[4] = test system: CC[C@H](C)[C@H](NC(=O)[C@H](CCC(=O)O)NC(=O)[C@H](CCC(=O)O)NC(=O)[C@H](CCC(=O)O)NC(=O)[C@H](C)N)C(=O)N[C@@H](Cc1ccc(O)cc1)C(=O)NCC(=O)N[C@@H](CCC(=O)O)C(=O)N[C@@H](Cc1ccccc1)C(=O)N[C@@H](CCC(=O)O)C(=O)N[C@@H](C)C(=O)N[C@@H](CCCCN)C(=O)N[C@@H](CCCCN)C(=O)N[C@@H](CCCCN)C(=O)N[C@@H](CCCCN)C(=O)O; assay: as §2; summary of the method: as §3
[5] = test system: CC[C@H](C)[C@H](NC(C)=O)C(=O)N[C@@H](Cc1ccc(O)cc1)C(=O)NCC(=O)N[C@@H](CCC(=O)O)C(=O)N[C@@H](Cc1ccccc1)C(N)=O; assay: as §2; summary of the method: as §3
[6] = test system: CC[C@H](C)[C@H](NC(=O)[C@H](C)NC(=O)[C@H](CC(=O)O)NC(=O)[C@H](CCC(=O)O)NC(C)=O)C(=O)N[C@@H](Cc1ccc(O)cc1)C(N)=O; assay: (§4) Maximum enzyme velocity(Vmax) of peptide phosphorylation by pp60src; summary of the method: as §3
[7] = test system: CC[C@H](C)[C@H](NC(=O)[C@H](CCC(=O)O)NC(=O)[C@H](CCC(=O)O)NC(=O)[C@H](CCC(=O)O)NC(=O)[C@H](C)N)C(=O)N[C@@H](Cc1ccc(O)cc1)C(=O)NCC(=O)N[C@@H](CCC(=O)O)C(=O)N[C@@H](Cc1ccccc1)C(=O)N[C@@H](CCC(=O)O)C(=O)N[C@@H](C)C(=O)N[C@@H](CCCCN)C(=O)N[C@@H](CCCCN)C(=O)N[C@@H](CCCCN)C(=O)N[C@@H](CCCCN)C(=O)O; assay: as §4; summary of the method: as §3
[8] = test system: CC[C@H](C)[C@H](NC(C)=O)C(=O)N[C@@H](Cc1ccc(O)cc1)C(=O)NCC(=O)N[C@@H](CCC(=O)O)C(=O)N[C@@H](Cc1ccccc1)C(N)=O; assay: as §4; summary of the method: as §3

Molecule	CPM x1000 [1]	CPM x1000 [2]	also measured
CC[C@H](C)[C@H](NC(=O)[C@H](CCC(=O)O)NC(=O)[C@H](CCC(=O)O)NC(=O)[C@H](CCC(=O)O)NC(=O)[C@H](C)N)C(=O)N[C@@H](Cc1ccc(O)cc1)C(=O)NCC(=O)N[C@@H](CCC(=O)O)C(=O)N[C@@H](Cc1ccccc1)C(=O)N[C@@H](CCC(=O)O)C(=O)N[C@@H](C)C(=O)N[C@@H](CCCCN)C(=O)N[C@@H](CCCCN)C(=O)N[C@@H](CCCCN)C(=O)N[C@@H](CCCCN)C(=O)O	702	–	–
Ac-DAEYA-NH2	–	23.4	–
Ac-EDAEYA-NH2	–	28.5	–
Ac-EDAIY-NH2	403	–	–
Ac-EGTYG-NH2	63.5	89.5	–
Ac-GEGTYGV-NH2	–	120	–
Ac-IYGEF-NH2	497	–	–
H-RRLIEDAEYAARG-OH	–	80.3	–
Proto-oncogene tyrosine-protein kinase Src (Homo sapiens) (from UniProt P12931)	–	–	Km [3]: 880 µM; Km [4]: 100 µM; Km [5]: 368 µM; Vmax [6]: 1.86 µM/min/mg; Vmax [7]: 3.06 µM/min/mg; Vmax [8]: 1.02 µM/min/mg
